ChEMBL document CHEMBL4346763, “Incorporation of a chiral gem-disubstituted nitrogen heterocycle yields an oxazolidinone antibiotic with reduced mitochondrial toxicity” (Bioorg Med Chem Lett, 2019)
In brackets after ≈: the same amount, converted by molar mass.

Key:
Staphylococcus aureus [1] = assay: Antibacterial activity against methicillin-sensitive Staphylococcus aureus ATCC 8235-4 measured after 16 hrs by broth microdilution method; format: functional; settings: ATCC 8235-4, 16 h
Procedure, shortened: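 Overnight culture diluted 1:200 into plates, sealed, shaken at 150 RPM at 37 °C for 16 h, then OD600 read. MIC defined as the concentration giving at least 90% growth inhibition relative to DMSO-treated wells; μM converted to μg/mL and rounded to nearest integer.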

HepG2 = assay: Cytotoxicity against human HepG2 cells assessed as reduction in cell viability by CellTiter-Glo assay; format: cell-based
Cytochrome P450 2C19 = Cytochrome P450 2C19 (Homo sapiens, UniProt P33261); assay: Inhibition of CYP2C19 (unknown origin); format: ADME
Cytochrome P450 2C19, sequence (P33261 whole entry): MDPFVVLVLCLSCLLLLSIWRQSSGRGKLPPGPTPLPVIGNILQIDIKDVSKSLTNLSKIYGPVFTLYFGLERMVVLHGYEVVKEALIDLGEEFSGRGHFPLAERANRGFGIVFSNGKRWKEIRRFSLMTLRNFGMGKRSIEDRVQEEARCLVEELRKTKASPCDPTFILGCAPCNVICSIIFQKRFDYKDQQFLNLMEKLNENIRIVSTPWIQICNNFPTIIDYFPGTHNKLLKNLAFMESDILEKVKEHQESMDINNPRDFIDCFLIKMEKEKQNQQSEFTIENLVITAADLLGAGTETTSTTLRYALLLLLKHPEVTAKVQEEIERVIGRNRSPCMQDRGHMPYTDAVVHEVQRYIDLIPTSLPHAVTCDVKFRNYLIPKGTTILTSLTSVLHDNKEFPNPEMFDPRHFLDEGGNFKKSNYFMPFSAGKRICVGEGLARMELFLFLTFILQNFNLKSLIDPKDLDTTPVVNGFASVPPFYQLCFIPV

[2] = Aqueous solubility of compound; format: physicochemical; settings: buffer
Cytochrome P450 1A2 = target: T1, Cytochrome P450 1A2 (Homo sapiens, UniProt P05177); assay: Inhibition of CYP1A2 (unknown origin); format: ADME
T1 sequence (P05177 whole entry): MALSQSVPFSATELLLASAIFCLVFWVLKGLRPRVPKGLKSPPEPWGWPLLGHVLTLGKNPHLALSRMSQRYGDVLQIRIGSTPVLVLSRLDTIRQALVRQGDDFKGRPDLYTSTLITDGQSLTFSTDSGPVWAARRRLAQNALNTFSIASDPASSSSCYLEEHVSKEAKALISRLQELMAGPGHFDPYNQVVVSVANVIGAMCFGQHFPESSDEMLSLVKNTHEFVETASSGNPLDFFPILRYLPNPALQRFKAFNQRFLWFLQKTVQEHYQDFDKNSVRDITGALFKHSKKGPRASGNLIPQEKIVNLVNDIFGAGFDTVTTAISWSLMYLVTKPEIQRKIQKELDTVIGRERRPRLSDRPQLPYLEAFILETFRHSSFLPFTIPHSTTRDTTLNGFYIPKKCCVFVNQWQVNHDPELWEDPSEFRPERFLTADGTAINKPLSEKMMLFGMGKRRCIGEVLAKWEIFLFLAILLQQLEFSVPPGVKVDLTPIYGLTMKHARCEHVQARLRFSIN

Cytochrome P450 2D6 = Cytochrome P450 2D6 (Homo sapiens, UniProt P10635); assay: Inhibition of CYP2D6 (unknown origin); format: ADME
Cytochrome P450 2D6, sequence (P10635 whole entry): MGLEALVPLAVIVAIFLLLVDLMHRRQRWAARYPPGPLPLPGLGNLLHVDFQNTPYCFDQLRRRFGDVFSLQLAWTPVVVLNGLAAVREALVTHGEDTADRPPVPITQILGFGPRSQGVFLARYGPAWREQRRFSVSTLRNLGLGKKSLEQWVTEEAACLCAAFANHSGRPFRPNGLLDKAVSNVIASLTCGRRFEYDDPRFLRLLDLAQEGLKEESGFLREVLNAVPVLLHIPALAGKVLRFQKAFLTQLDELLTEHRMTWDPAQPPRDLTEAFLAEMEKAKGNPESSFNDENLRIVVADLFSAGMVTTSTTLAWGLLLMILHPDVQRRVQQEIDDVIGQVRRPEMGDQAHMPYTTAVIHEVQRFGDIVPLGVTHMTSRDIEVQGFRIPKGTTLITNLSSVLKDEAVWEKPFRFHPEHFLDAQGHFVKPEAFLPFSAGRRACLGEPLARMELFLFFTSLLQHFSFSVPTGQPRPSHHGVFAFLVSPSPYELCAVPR

[3] = Stability in gastric pH assessed as compound remaining after 24 hrs relative to control; format: physicochemical
[4] = Half life in mouse hepatocytes
Cytochrome P450 2C9 = Cytochrome P450 2C9 (Homo sapiens, UniProt P11712); assay: Inhibition of CYP2C9 (unknown origin); format: ADME
Cytochrome P450 2C9, sequence (P11712 whole entry): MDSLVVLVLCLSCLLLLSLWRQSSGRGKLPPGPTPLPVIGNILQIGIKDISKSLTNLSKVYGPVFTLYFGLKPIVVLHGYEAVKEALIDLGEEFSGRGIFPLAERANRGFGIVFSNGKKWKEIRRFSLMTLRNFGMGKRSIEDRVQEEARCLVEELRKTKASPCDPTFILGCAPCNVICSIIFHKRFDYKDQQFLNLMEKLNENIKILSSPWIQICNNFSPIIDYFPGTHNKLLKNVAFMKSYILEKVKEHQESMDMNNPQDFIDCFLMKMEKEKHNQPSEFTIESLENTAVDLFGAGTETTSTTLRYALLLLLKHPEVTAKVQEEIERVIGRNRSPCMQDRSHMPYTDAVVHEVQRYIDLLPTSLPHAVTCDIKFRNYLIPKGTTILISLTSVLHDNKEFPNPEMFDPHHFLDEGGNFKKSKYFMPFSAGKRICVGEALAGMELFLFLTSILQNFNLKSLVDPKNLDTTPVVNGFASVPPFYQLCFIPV

Staphylococcus aureus [5] = assay: Antibacterial activity against methicillin-resistant Staphylococcus aureus ATCC 43300 measured after 18 hrs by broth microdilution method; format: functional; settings: ATCC 43300, 18 h
Procedure, shortened: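 S. aureus ATCC 43300 grown overnight in cation-adjusted Mueller Hinton broth at 37 °C, diluted 40-fold and regrown 1.5-3 h to mid-log. Inoculum 5×10^5 CFU/mL added to 8-point 1:2 serial dilutions from a top final concentration of 32 μg/mL or 20 μM, DMSO ≤0.5%, in duplicate. Incubated 18 h at 37 °C without shaking.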

Cytochrome P450 3A4 = Cytochrome P450 3A4 (Homo sapiens, UniProt P08684); assay: Inhibition of CYP3A4 (unknown origin); format: ADME
Cytochrome P450 3A4, sequence (P08684 whole entry): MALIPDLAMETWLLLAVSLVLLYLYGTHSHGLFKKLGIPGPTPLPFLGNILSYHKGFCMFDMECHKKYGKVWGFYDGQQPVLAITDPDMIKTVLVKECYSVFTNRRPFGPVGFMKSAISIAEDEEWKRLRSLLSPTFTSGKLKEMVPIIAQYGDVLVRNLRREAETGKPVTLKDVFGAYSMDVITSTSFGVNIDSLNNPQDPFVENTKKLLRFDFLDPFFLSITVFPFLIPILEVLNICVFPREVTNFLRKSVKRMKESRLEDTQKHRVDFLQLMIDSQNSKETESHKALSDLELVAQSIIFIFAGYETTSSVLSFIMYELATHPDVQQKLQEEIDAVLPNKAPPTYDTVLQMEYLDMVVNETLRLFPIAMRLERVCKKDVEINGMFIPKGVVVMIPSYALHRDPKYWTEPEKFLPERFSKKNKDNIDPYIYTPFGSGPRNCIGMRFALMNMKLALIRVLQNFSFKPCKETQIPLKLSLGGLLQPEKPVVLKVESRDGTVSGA

[6] = Inhibition of protein synthesis in mitochondria (unknown origin) assessed as [35S]methionine incorporation incubated for 15 to 120 mins by paper disk assay; parameters: species or system Homo sapiens
Staphylococcus aureus [7] = assay: Antibacterial activity against Staphylococcus aureus JC9213 by CLSI based broth dilution assay; format: functional
Staphylococcus aureus [8] = assay: Antibacterial activity against methicillin-sensitive Staphylococcus aureus ATCC 8235-4 at 6 ug/ml measured after 16 hrs by broth microdilution method relative to control; format: functional; settings: ATCC 8235-4, 16 h
Procedure, shortened: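 Overnight S. aureus 8235-4 culture diluted 1:200 into LB broth containing compound at 4–22 μM in 2 μM steps. Plates sealed and shaken at 150 rpm, 37 °C, 16 h. OD600 read, and growth inhibition expressed relative to DMSO carrier-only wells. μM values converted to μg/mL and rounded to the nearest integer.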

Staphylococcus aureus [9] = assay: Antibacterial activity against methicillin-resistant Staphylococcus aureus ATCC 43300 at 6 ug/ml measured after 18 hrs by broth microdilution method relative to control; format: functional; settings: ATCC 43300, 18 h

CC(=O)NC[C@H]1CN(c2ccc(N3CCOC4(CCCNC4)C3)c(F)c2)C(=O)O1 (some centres undefined)
MIC (Staphylococcus aureus [1]): > 32 µg/mL

CC(=O)NC[C@H]1CN(c2ccc(N3CCOC4(CCN(C)C4)C3)c(F)c2)C(=O)O1 (some centres undefined)
MIC (Staphylococcus aureus [1]): > 32 µg/mL

CC(=O)NC[C@H]1CN(c2ccc(N3CCO[C@@]4(CCCOC4)C3)c(F)c2)C(=O)O1
EC50 (HepG2): > 30 µM | INH (Cytochrome P450 2C19): > 100 µM | solubility [2]: > 52.15 µg/mL | INH (Cytochrome P450 1A2): > 100 µM | INH (Cytochrome P450 2D6): > 100 µM | Stability [3]: 94% | t1/2 [4]: 2.83 h | INH (Cytochrome P450 2C9): > 100 µM | MIC (Staphylococcus aureus [1]): 6 µg/mL (≈ 14.7 µM) | MIC (Staphylococcus aureus [5]): 5 µg/mL (≈ 12.3 µM) | INH (Cytochrome P450 3A4): > 100 µM

CC(=O)NC[C@H]1CN(c2ccc(N3CCN(C(=O)CO)CC3)c(F)c2)C(=O)O1 [EPEREZOLID]
IC50 [6]: 4.2 µg/mL (≈ 10.6 µM) | MIC (Staphylococcus aureus [7]): 2 µg/mL (≈ 5.07 µM)

CC(=O)NC[C@H]1CN(c2ccc(N3CCOC4(CCCOC4)C3)c(F)c2)C(=O)O1 (some centres undefined)
MIC (Staphylococcus aureus [1]): 7 µg/mL (≈ 17.2 µM)

CCCC1(CO)CN(c2ccc(N3C[C@H](CNC(C)=O)OC3=O)cc2F)CCO1 (some centres undefined)
inhibition at 6 µg/mL (Staphylococcus aureus [8]): 48%

CCCC1(C)CN(c2ccc(N3C[C@H](CNC(C)=O)OC3=O)cc2F)CCO1 (some centres undefined)
MIC (Staphylococcus aureus [5]): 16 µg/mL (≈ 40.7 µM)

CC(=O)NC[C@H]1CN(c2ccc(-n3cncn3)c(F)c2)C(=O)O1
IC50 [6]: 1.7 µg/mL (≈ 5.32 µM) | MIC (Staphylococcus aureus [7]): 4 µg/mL (≈ 12.5 µM)

CC(=O)NC[C@H]1CN(c2ccc(N3CCOC(C)(CCCOC(C)=O)C3)c(F)c2)C(=O)O1 (some centres undefined)
MIC (Staphylococcus aureus [1]): > 32 µg/mL

C=CCC1(COCc2ccccc2)CN(c2ccc(N3C[C@H](CNC(C)=O)OC3=O)cc2F)CCO1 (some centres undefined)
MIC (Staphylococcus aureus [1]): > 32 µg/mL

CC(=O)NC[C@H]1CN(c2ccc(N3CCOC4(CCNC4)C3)c(F)c2)C(=O)O1 (some centres undefined)
MIC (Staphylococcus aureus [1]): > 32 µg/mL

CC(=O)NC[C@H]1CN(c2ccc(N3CCOC(C)(CCCO)C3)c(F)c2)C(=O)O1 (some centres undefined)
MIC (Staphylococcus aureus [5]): > 32 µg/mL

CC(=O)NC[C@H]1CN(c2ccc(C3=CCOCC3)c(F)c2)C(=O)O1
IC50 [6]: 0.95 µg/mL (≈ 2.84 µM) | MIC (Staphylococcus aureus [7]): 1 µg/mL (≈ 2.99 µM)

CC(=O)NC[C@H]1CN(c2ccc(N3CCOC4(CCOC4)C3)c(F)c2)C(=O)O1 (some centres undefined)
inhibition at 6 µg/mL (Staphylococcus aureus [8]): 65%

CC(=O)NC[C@H]1CN(c2ccc(N3CCO[C@]4(CCCOC4)C3)c(F)c2)C(=O)O1
EC50 (HepG2): > 30 µM | INH (Cytochrome P450 2C19): > 100 µM | solubility [2]: > 48.49 µg/mL | INH (Cytochrome P450 1A2): > 100 µM | INH (Cytochrome P450 2D6): > 100 µM | Stability [3]: 89% | t1/2 [4]: 2.138 h | INH (Cytochrome P450 2C9): > 100 µM | MIC (Staphylococcus aureus [1]): 9 µg/mL (≈ 22.1 µM) | INH (Cytochrome P450 3A4): > 100 µM

CC(=O)NC[C@H]1CN(c2ccc(N3CCOC(C)(C)C3)c(F)c2)C(=O)O1
MIC (Staphylococcus aureus [5]): 8 µg/mL (≈ 21.9 µM)

CC(=O)NC[C@H]1CN(c2ccc(N3CCOC(C)(CCN(C)C)C3)c(F)c2)C(=O)O1 (some centres undefined)
MIC (Staphylococcus aureus [1]): > 32 µg/mL

CC(=O)NC[C@H]1CN(c2ccc(N3CCOC4(CCCN(C(C)=O)C4)C3)c(F)c2)C(=O)O1 (some centres undefined)
inhibition at 6 µg/mL (Staphylococcus aureus [9]): 18% | inhibition at 6 µg/mL (Staphylococcus aureus [8]): 18%

C=CCC1(C)CN(c2ccc(N3C[C@H](CNC(C)=O)OC3=O)cc2F)CCO1 (some centres undefined)
MIC (Staphylococcus aureus [5]): 16 µg/mL (≈ 40.9 µM)

CC(=O)NC[C@H]1CN(c2ccc(N3CCOCC3)c(F)c2)C(=O)O1 [LINEZOLID]
EC50 (HepG2): > 30 µM | IC50 [6]: 12.8 µg/mL (≈ 37.9 µM) | INH (Cytochrome P450 2C19): > 100 µM | INH (Cytochrome P450 1A2): > 100 µM | INH (Cytochrome P450 2D6): > 100 µM | Stability [3]: 98% | t1/2 [4]: > 3.613 h | INH (Cytochrome P450 2C9): > 100 µM | MIC (Staphylococcus aureus [5]): 1 µg/mL (≈ 2.96 µM) | INH (Cytochrome P450 3A4): > 100 µM

C/N=c1\ccc(-c2ccc(N3C[C@H](CNC(C)=O)OC3=O)cc2F)ccc1O
IC50 [6]: 0.83 µg/mL (≈ 2.15 µM) | MIC (Staphylococcus aureus [7]): 2 µg/mL (≈ 5.19 µM)
